Measurements published in ChEMBL document CHEMBL1955791, “Studies on gambogic acid (IV): Exploring structure-activity relationship with IκB kinase-beta (IKKβ)” (Eur J Med Chem, 2012).
Activity calls are given as the source filed them. The calls are words filed in the database; no cut-off is given here.

Columns and labels:
[1] = target: T1, Inhibitor of nuclear factor kappa-B kinase subunit beta (Homo sapiens, UniProt O14920); test: Inhibition of IKK-beta using TMB substrate after 15 mins by spectrophotometer analysis
T1 sequence (O14920 whole entry): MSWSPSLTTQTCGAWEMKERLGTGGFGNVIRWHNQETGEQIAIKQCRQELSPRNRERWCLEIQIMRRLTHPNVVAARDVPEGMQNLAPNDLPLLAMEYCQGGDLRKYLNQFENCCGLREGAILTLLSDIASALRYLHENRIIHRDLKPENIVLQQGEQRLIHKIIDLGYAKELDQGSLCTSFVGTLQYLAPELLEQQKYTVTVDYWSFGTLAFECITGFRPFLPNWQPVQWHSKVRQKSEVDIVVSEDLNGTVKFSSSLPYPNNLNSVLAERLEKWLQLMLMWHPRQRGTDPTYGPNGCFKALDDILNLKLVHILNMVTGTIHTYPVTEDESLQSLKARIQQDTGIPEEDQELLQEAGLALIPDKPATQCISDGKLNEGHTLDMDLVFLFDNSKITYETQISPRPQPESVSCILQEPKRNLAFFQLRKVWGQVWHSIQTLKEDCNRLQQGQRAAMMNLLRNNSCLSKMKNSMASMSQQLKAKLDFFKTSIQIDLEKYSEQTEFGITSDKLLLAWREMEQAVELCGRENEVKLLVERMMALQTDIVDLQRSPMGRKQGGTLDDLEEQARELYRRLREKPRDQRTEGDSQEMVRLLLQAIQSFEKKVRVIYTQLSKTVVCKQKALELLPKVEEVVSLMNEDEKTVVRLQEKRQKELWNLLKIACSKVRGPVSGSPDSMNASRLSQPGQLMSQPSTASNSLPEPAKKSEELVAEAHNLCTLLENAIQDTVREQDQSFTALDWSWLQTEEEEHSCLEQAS
Summary of the method: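 Kit-supplied IKKβ (50 ng in 4× reaction cocktail) preincubated with test sample 5 min at room temperature. 2× ATP/biotinylated substrate peptide cocktail added, 30 min at room temperature, stopped with 50 mM EDTA pH 8. Product captured on streptavidin plate, probed with anti-phospho-IκBα (Ser32) then HRP anti-rabbit IgG. TMB developed 15 min, read at 450 nm.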

A549 [2] = test: Antiproliferative activity against human A549 cells after 24 hrs by MTT assay; assay type: functional, cell-based; conditions: A549, 24 h
Summary of the method: (§1)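 Test agents diluted in culture medium, 24 h exposure. Viability read colorimetrically by MTT; vitality index (%) = A_treatment/A_control × 100; IC50 reported.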

U-251 [3] = test: Antiproliferative activity against human U251 cells after 24 hrs by MTT assay; assay type: functional, cell-based; conditions: U-251, 24 h; summary of the method: as §1
A549 [4] = test: Inhibition of NF-kappaB activation in human A549 cells assessed as inhibition of TNFalpha/IFNgamma/IL-1beta-induced NF-kappaB nuclear translocation treated 2 hrs before TNFalpha/IFNgamma/IL-1beta stimulation measured after 30 mins; assay type: cell-based
Summary of the method: (§2)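 A549 cells plated at 9000 per well, serum-starved 18 h, then given compound at graded concentrations for 2 h at 37 °C. Stimulated 30 min at 37 °C with TNFα 50 ng/mL, IFN-γ 100 U/mL and IL-1β 100 U/mL. Fixed, permeabilised and immunostained for NF-κB. High-content imaging read-out was the nuclear/cytoplasmic NF-κB fluorescence ratio, taken as the translocation inhibition rate.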

A549 [5] = test: Inhibition of NF-kappaB activation in human A549 cells assessed as inhibition of TNFalpha/IFNgamma/IL-1beta-induced NF-kappaB nuclear translocation at 5 uM treated 2 hrs before TNFalpha/IFNgamma/IL-1beta stimulation measured after 30 mins; assay type: cell-based; summary of the method: as §2
A549 [6] = test: Inhibition of NF-kappaB activation in human A549 cells assessed as inhibition of TNFalpha-induced p65 nuclear translocation treated 4 hrs before TNFalpha stimulation measured after 30 mins by Western blotting; assay type: cell-based
Summary of the method: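 A549 cells either untreated or pretreated with compound for 4 h at 37 °C, then given TNFα 50 ng/mL for 30 min. Cytoplasmic and nuclear extracts were western-blotted for p65, with β-actin (cytoplasm) and histone (nucleus) as loading controls.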

[7] = target: T2, NF-kappa-B inhibitor alpha (Homo sapiens) (UniProt P25963); test: Inhibition of TNF-alpha-induced IkappaBalpha degradation in human A549 cells at 4 to 8 uM treated 4 hrs before TNFalpha stimulation measured after 30 mins by Western blotting; assay type: cell-based
T2 sequence (whole entry): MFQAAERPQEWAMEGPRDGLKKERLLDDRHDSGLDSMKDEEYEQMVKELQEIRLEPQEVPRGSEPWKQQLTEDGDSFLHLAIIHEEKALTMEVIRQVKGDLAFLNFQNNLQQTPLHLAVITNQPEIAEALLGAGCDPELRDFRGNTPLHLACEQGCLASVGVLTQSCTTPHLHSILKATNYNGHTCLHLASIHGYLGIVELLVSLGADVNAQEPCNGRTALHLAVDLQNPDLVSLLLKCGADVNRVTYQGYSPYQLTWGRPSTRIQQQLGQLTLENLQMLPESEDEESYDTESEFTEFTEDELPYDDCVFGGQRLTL
Summary of the method: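 A549 cells incubated 4 h with 4 or 8 μM compound, then exposed to TNF 0.1 ng/mL for various times. Cytoplasmic IκBα was followed by western blot.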

[8] = target: T2, NF-kappa-B inhibitor alpha (Homo sapiens); test: Inhibition of TNF-alpha-induced IkappaBalpha phosphorylation in human A549 cells at 4 to 8 uM treated 4 hrs before TNFalpha stimulation measured after 30 mins by Western blotting; assay type: cell-based
U-251 [9] = test: Induction of apoptosis in human U251 cells assessed as morphological changes at 8 uM after 24 hrs by inverted light microscopic analysis; assay type: functional, cell-based
Summary of the method: (§3)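 U251 cells in DMEM with 10% fetal calf serum under 5% CO2, exposed to compound for 24 h. Cell shape (rounding, shrinkage) inspected and photographed under an inverted light microscope at 200×, compared against untreated cells.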

U-251 [10] = test: Induction of apoptosis in human U251 cells assessed as morphological changes at 4 to 64 uM after 24 hrs by inverted light microscopic analysis; assay type: functional, cell-based; summary of the method: as §3
U-251 [11] = test: Induction of apoptosis in human U251 cells assessed as appearance of nuclear condensation and apoptotic bodies at 4 to 64 uM after 24 hrs by DAPI staining; assay type: functional, cell-based
Summary of the method: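 Treated U251 cells stained with DAPI and examined by fluorescence microscopy at 400× for bright condensed nuclei and apoptotic bodies.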

U-251 [12] = test: Induction of apoptosis in human U251 cells assessed as increase in early and median apoptotic cells at 4 to 16 uM after 24 hrs using Annexin V/propidium iodide staining by flow cytometry; assay type: functional
Summary of the method: (§4)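 U251 cells (DMEM, 10% fetal calf serum, 5% CO2) treated 24 h, washed with PBS and resuspended in binding buffer (pH 7.5, 10 mM HEPES, 2.5 mM CaCl2, 140 mM NaCl). Stained with Annexin V-FITC then PI for 10 min in the dark at room temperature, then analysed by flow cytometry. Lower-right quadrant counted as early/median apoptotic; upper-right as late apoptotic/necrotic.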

U-251 [13] = test: Induction of apoptosis in human U251 cells assessed as increase in late apoptotic and necrotic cells at 4 to 16 uM after 24 hrs using Annexin V/propidium iodide staining by flow cytometry; assay type: functional; summary of the method: as §4

SMILES | IC50 [1] [µM] | IC50 (A549 [2]) [µM] | IC50 (U-251 [3]) [µM] | other results
CC(C)=CC[C@@]12OC(C)(C)[C@@H]3C[C@@H](C=C4C(=O)CC(C)O[C@]431)C2=O (stereo partly drawn) | 40.3 | 60.3 | 82.4 | 
CC(C)=CC[C@@]12OC(C)(C)[C@@H]3C[C@@H](C=C4C(=O)c5c(O)cccc5O[C@]431)C2=O | 8.17 | 0.7 | 9.05 | 
CC(C)=CCc1cc(C2=CC(=O)C3=C[C@@H]4C[C@H]5C(C)(C)O[C@@](CC=C(C)C)(C4=O)[C@@]35O2)ccc1O | 25.3 | 15.5 | 18.7 | 
CC(C)=CC[C@@]12OC(C)(C)[C@@H]3C[C@@H](C=C4C(=O)c5ccccc5O[C@]431)C2=O | 24.2 | 1.93 | 18.7 | 
CC(C)=CCC[C@]1(C)C=Cc2c(O)c3c(c(CC=C(C)C)c2O1)O[C@]12C(=C[C@@H]4C[C@H]1C(C)(C)O[C@@]2(C/C=C(/C)C(=O)O)C4=O)C3=O [GAMBOGIC ACID] | 3.07 | 1.1 | 2.56 | inhibition (A549 [4]): Dose-dependent effect; inhibition (A549 [5]): 50.2%; inhibition (A549 [6]): Dose-dependent effect; inhibition [7]: Active; inhibition [8]: Active; Activity (U-251 [9]): Active
CC(C)=CCc1c(O)cc2c(c1O)C(=O)C1=C[C@@H]3C[C@H]4C(C)(C)O[C@@](CC=C(C)C)(C3=O)[C@@]14O2 | 10.8 | 14.4 | 22.4 | 
CC(C)=CC[C@@]12OC(C)(C)[C@@H]3C[C@@H](C=C4C(=O)c5c(O)cc(O)cc5O[C@]431)C2=O | 3.52 | 2.67 | 7.32 | Activity (U-251 [10]): Active; Activity (U-251 [11]): Active; Activity (U-251 [12]): 58.21%; Activity (U-251 [13]): 34.24%
O=c1cc(-c2ccccc2)oc2c(O)c(O)ccc12 [7,8-DIHYDROXYFLAVONE] | 9.82 | 37.2 | 50.1 | 
CC(C)=CCc1c(O)cc(O)c2c(=O)c3ccccc3oc12 | 13.1 | 34.9 | 46.8 | 
CC(C)=CC[C@@]12OC(C)(C)[C@@H]3C[C@@H](C=C4C(=O)C=C(c5ccccc5)O[C@]431)C2=O | 41.7 | 27.5 | 40.2 | 
CC(C)=CCc1c(O)cc(O)c2c1O[C@]13C(=C[C@@H]4C[C@H]1C(C)(C)O[C@@]3(CC=C(C)C)C4=O)C2=O | 6.6 | 3.58 | 8.57 | 
